Results on ten molecules are retold here after PubChem BioAssay.

Assay [1] is described as follows: inhibitors of TNFa-induced NFkB p65 translocation, primary screen, imaging, HUVEC, MLSMR starter and 10KST1 sets (AID 438;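 active = inhibition above 20% together with a positive visual image hit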;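 also: compound added about 3h40 before a 20 min TNFalpha stimulation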;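 as to inhibition: signal is the nuclear over cytoplasmic p65 intensity ratio per well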). The settings on record: HUVEC TNFa-induced p65 nuclear translocation; cell count: measured here: nuclei count (cytotoxicity indicator), at 2.08 µM; inhibition: at 2 µM, stronger effect = higher value, 0% TNFa-plus-vehicle, 100% no-TNFa wells.
Assay [2] is described as follows: reduction of polyQ htt aggregates in cells – imaging, exon1htt(103Q)mCFP cells, high-content imaging, primary screen (AID 483;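 active = visual image review flags a hit and inhibition of aggregation exceeds 20%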;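 also: compound exposure lasted 3 days before fixation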;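 as to nuclei count: percent of the per-plate median nuclei count of sample wells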). The settings on record: exon1htt(103Q)mCFP cell line, aggregate imaging, at 2 µM; inhibition of aggregation: stronger effect = higher value; nuclei count: measured here: cell count, toxicity.
Assay [3] in a line: endothelial E-selectin expression blockers – imaging, HUVEC, immunofluorescence, MLSMR starter and 10KST1 sets, primary screen (AID 487;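 active = visually confirmed hit in the image check and inhibition above 20%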;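 as to inhibition: signal is fraction of cell area covered by stained E-selectin grains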;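 as to nuclei count: 100% = median nuclei count of all wells on the same plate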). The settings on record: HUVEC TNFalpha-induced E-selectin immunofluorescence imaging, at 2 µM; inhibition: stronger effect = higher value; nuclei count: measured here: cell number, toxicity.
Assay [4] concerns the target Voltage-gated potassium channel subunit beta-2 (Rattus norvegicus) (UniProt P62483). Briefly: inhibitors of rat Kvbeta2 reductase activity – biochemical, NADPH fluorescence, primary screen (AID 622;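 active = fluorescence slope higher than the sample average by over 3 SD, cut at about -0.22 in these data, passing the limit was not always enough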;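 also: slope of raw intensity against log time taken from 70 to 1610 s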). The settings on record: recombinant KvBeta, 4-cyanobenzaldehyde reduction, at 10 µM, stronger effect = higher value.
For assay [5] the target is unchanged. Briefly: enhancers of rat Kvbeta2 NADPH turnover – biochemical, NADPH fluorescence, primary screen (AID 623;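 active = NADPH fluorescence slope more negative than the mean of all samples by about 3 SD, 99.7% confidence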;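 also: fluorescence intensity change per second fitted from 20 to 320 s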). The settings on record: Recombinant KvBeta, NADPH fluorescence decrease slope, 10 min; at 10 µM; stronger effect = lower value.
In assay [6] the target is Alpha-2C adrenergic receptor (Homo sapiens) (UniProt P18825). Nature of the assay: compounds altering alpha2C-coupled GIRK flux – cell-based, HEK293 alpha2C/GIRK1/2, thallium flux, primary screen (AID 624;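 active = fluorescence slope after compound addition differing from the mean of all screened samples at 99.7% confidence, in either direction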;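 also: slope of fluorescence ratio to pre-addition baseline per second over 15 to 24 s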). The settings on record: thallium flux BTC fluorescence, at 10 µM, actives lie on both sides.
The nature of assay [7]: inhibitors of larval lipid processing in zebrafish, primary screen, whole organism, PED6 fluorescence, gall bladder and intestine (AID 686;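 active = a full or partial loss of lipid-probe fluorescence in the fish gall bladder, intestine or both, judged by eye; inactive = no fluorescence loss, or compound toxic to the fish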;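 also: larvae 5 to 7 days old with five fish per well; signal comes from phospholipase A2 cleavage of quenched PED6 carried via bile; overnight exposure to compound and PED6 before scoring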). The settings on record: Zebrafish larvae PED6 lipid processing, fluorescence scoring; screened at 20 µM (by protocol). The gist of the method:
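Also added: quenched phospholipase substrate PED6, 100 nM final, ingested by larvae; System: zebrafish larvae, 5-7 d; Quantity: 5 larvae per well; Compound: 20 µM single dose; Schedule: overnight compound and PED6 incubation; Read-out: visual per-well fluorescence inhibition score; Measured by: By-eye fluorescence microscopy; Medium: E3.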

A short description of assay [8]: blockers of RIG-like receptor reporter activation – cell-based, Sendai virus stimulus, luciferase, 10K MLSCN set, TLR/RLR signaling modifier project, primary screen (AID 602276).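 Also: firefly luciferase from ISG56 promoter only with Renilla not read in this screen; 0% = Sendai virus plus DMSO and 100% = medium plus DMSO without virus.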 The settings on record: HEK293 RL24 IRF3 luciferase reporter, at 10 µM, stronger effect = higher value.
Assay [9] can be described thus: TLR3 IRF3 reporter activation blockers – cell-based, poly I:C stimulus, luciferase, 10K MLSCN set, primary screen (AID 602277;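 active = inhibition of the reporter signal at or above 50%; inactive = inhibition below 50%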). The settings on record: HEK293-TLR3 RL24 IRF3 luciferase reporter, at 10 µM, stronger effect = higher value.

The source made the active and inactive calls.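 The calls were made as follows, unless noted: active = inhibition at or above 50% at 10 µM; inactive = inhibition below 50%.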

Sequence of Alpha-2C adrenergic receptor (Homo sapiens) (P18825 whole entry, looked up): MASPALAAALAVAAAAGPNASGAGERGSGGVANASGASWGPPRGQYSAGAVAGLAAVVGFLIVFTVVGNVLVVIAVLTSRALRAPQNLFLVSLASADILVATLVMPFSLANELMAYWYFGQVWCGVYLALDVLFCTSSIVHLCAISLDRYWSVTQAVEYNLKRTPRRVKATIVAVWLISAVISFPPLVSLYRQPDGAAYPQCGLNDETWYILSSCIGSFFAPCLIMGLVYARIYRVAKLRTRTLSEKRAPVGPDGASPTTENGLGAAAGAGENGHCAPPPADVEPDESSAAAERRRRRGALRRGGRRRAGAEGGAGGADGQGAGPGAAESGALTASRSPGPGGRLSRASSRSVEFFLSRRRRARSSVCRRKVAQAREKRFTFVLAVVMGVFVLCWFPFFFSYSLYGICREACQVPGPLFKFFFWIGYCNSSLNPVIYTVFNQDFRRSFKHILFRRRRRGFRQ
Sequence of Voltage-gated potassium channel subunit beta-2 (Rattus norvegicus) (P62483 whole entry, looked up): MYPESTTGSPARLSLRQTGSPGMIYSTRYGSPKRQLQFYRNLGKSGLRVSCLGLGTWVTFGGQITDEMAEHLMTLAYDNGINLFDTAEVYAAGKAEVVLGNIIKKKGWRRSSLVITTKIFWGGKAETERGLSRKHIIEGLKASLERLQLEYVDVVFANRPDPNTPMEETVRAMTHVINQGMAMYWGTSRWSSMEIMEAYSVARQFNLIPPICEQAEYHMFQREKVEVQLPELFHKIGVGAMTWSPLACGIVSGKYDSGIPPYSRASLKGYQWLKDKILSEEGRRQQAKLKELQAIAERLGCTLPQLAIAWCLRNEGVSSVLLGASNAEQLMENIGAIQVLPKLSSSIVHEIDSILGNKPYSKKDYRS

With `O=C(CSc1nnc(-c2ccco2)n1CC1CCCO1)N1CCCCC1` (stereo not given), the cell count in [1] came out at 375. Besides, the inhibition in assay [1] was 1.4% (inactive); in assay [3], -41% (inactive); in assay [8], 13.1% (inactive); in assay [9] it was 11.6% (inactive). Besides, the inhibition of aggregation in assay [2] is 9.7% (inactive). Moreover, the nuclei count in assay [2] was 102%; in assay [3] it was 107%. In addition, the fluorescence slope in [4] is -0.378 (inactive). In addition, in [5], the NADPH fluorescence slope is -6.2e-05 (inactive). Also, the slope in assay [6] is 0.00431 (inactive). In [7], the molecule was called inactive.
Consider `Cc1cc(C(=O)CSc2nnc(-c3ccccc3)n2C)c(C)n1C`, for which the cell count in assay [1] stood at 403. Also, the inhibition in assay [1] was 4.4% (inactive); in assay [3], -5.3% (inactive); in [8], -0.894% (inactive); in assay [9], 78.4% (active). Moreover, in assay [2], the inhibition of aggregation is 3.6% (inactive). Also, the values for the nuclei count in assay [2] and in [3] were 88.2% and 107%, respectively. For the same molecule, the fluorescence slope in assay [4] is -0.477 (inactive). Also, in assay [5], the NADPH fluorescence slope was -5.5e-05 (inactive). Moreover, the slope in assay [6] was 0.00512 (inactive). Moreover, in assay [7], the call was inactive.
`CCCCN1CN(S(=O)(=O)c2cccs2)c2nc3ccccc3nc21`: the cell count in [1] was found to be 253. Moreover, the inhibition in assay [1] was -13% (inactive); in assay [3], 0.2% (inactive); in assay [8], -4.14% (inactive); in assay [9], -4.36% (inactive). Besides, the inhibition of aggregation in assay [2] is 0.5% (inactive). For the same molecule, the nuclei count in assay [2] worked out at 83.1%; in assay [3] it was 91.6%. Moreover, the fluorescence slope in assay [4] was -0.393 (inactive). In addition, the NADPH fluorescence slope in [5] was -5.6e-05 (inactive). Also, the slope in [6] was 0.00634 (inactive). In addition, the outcome in assay [7] was inactive.
As for `Cc1ccc(NC(=O)COC(=O)c2ccn(C)n2)cc1`, the cell count in assay [1] came to 521. Moreover, the inhibition is -2.1% (inactive) in assay [1], -28.3% (inactive) in [3], 17.1% (inactive) in [8] and 22.3% (inactive) in [9]. Further, the inhibition of aggregation in [2] is -15.4% (inactive). Also, the nuclei count is 89.1% in assay [2] and 109% in assay [3]. For the same molecule, the fluorescence slope in [4] was -0.39 (inactive). In addition, the NADPH fluorescence slope in assay [5] is 1.1e-05 (inactive). Also, the slope in assay [6] was 0.0046 (inactive). The result in assay [7] was inactive.
Regarding `COc1ccc(Cl)c(N2CCN(CCCNC(=O)Nc3ccc(C)cc3)CC2)c1`, in assay [1], the cell count was determined as 320. The inhibition is 2.4% (inactive) in [1], 16% (inactive) in assay [3], 2.1% (inactive) in assay [8] and -5.24% (inactive) in assay [9]. Also, the inhibition of aggregation in assay [2] is -10.7% (inactive). The results for the nuclei count in assay [2] and in [3] were 98.8% and 108%, respectively. For the same molecule, in [4], the fluorescence slope is -0.479 (inactive). The NADPH fluorescence slope in assay [5] was -5.7e-05 (inactive). The slope in assay [6] was 0.0037 (inactive). Also, in [7], the outcome was inactive.
`C(=N\n1cnnc1)/c1cccc(OCCOc2ccccc2)c1`: the cell count in assay [1] is 237. The inhibition in [1] was 7.1% (inactive); in assay [3] it was -33.2% (inactive); in assay [8], -29.6% (inactive); in assay [9] it was -51.4% (inactive). Besides, in [2], the inhibition of aggregation was 0% (inactive). In addition, the nuclei count in assay [2] amounted to 96%; in [3], 108%. Moreover, the fluorescence slope in assay [4] is -0.351 (inactive). The NADPH fluorescence slope in assay [5] was -3.7e-05 (inactive). The slope in [6] was 0.00586 (inactive). The molecule was called inactive in assay [7].
As to `CCN(CC)S(=O)(=O)c1ccc2c(c1)nc(SCn1nnc3ccccc3c1=O)n2CC`, the cell count in assay [1] stood at 765. For the same molecule, the inhibition is 6% (inactive) in assay [1], -114% (inactive) in [3], 15.4% (inactive) in assay [8] and 11.9% (inactive) in assay [9]. Moreover, the inhibition of aggregation in [2] was 6.8% (inactive). Also, the nuclei count in [2] stood at 94.2%; in [3], 129%. Further, in assay [4], the fluorescence slope is -0.433 (inactive). Moreover, in assay [5], the NADPH fluorescence slope is -6.2e-05 (inactive). Further, the slope in assay [6] is 0.00509 (inactive). In addition, in assay [7], the call was inactive.
Regarding `Cc1nnc(SCc2nnc(-c3ccccc3Br)o2)n1-c1ccccc1`, in [1], the cell count was 730. For the same molecule, the inhibition is 14.5% (inactive) in assay [1], -59.5% (inactive) in [3], 6.33% (inactive) in assay [8] and 8.93% (inactive) in [9]. Also, the inhibition of aggregation in assay [2] is 38.5% (inactive). The nuclei count in assay [2] is 87.5%; in assay [3], 93.8%. Moreover, the fluorescence slope in assay [4] was -0.455 (inactive). Moreover, the NADPH fluorescence slope in assay [5] is -4e-05 (inactive). For the same molecule, the slope in assay [6] is 0.00597 (inactive). Moreover, the result in [7] was inactive.
`CCC(CCC(=O)Nc1cccc(C(=O)O)c1)C(=O)O` (stereo not given): in assay [1], the cell count was 506. Moreover, the inhibition in assay [1] is 8.8% (inactive); in [3] it was 49.6% (inactive); in assay [8], 4.27% (inactive); in assay [9] it was -4.76% (inactive). Moreover, in assay [2], the inhibition of aggregation is 10.2% (inactive). The nuclei count in [2] was found to be 86.5%; in assay [3] it was 74.2%. For the same molecule, the fluorescence slope in assay [4] is -0.448 (inactive). Also, the NADPH fluorescence slope in assay [5] is -2.4e-05 (inactive). For the same molecule, in assay [6], the slope was 0.00563 (inactive). Besides, the result in assay [7] was inactive.
Consider `O=C(CSc1ccc(-c2ccccc2)nn1)N1CCOCC1`, for which the cell count in assay [1] turned out to be 664. For the same molecule, the inhibition was -5.6% (inactive) in [1], 57.9% (active) in assay [3], 5.28% (inactive) in [8] and -10.6% (inactive) in assay [9]. Also, the inhibition of aggregation in [2] is -24% (inactive). The nuclei count came to 118% in assay [2] and 132% in [3]. In addition, the fluorescence slope in assay [4] is -0.452 (inactive). Moreover, the NADPH fluorescence slope in [5] was -4.4e-05 (inactive). The slope in assay [6] was 0.00495 (inactive). For the same molecule, in assay [7], the call was inactive.
